Measurements as given in ChEMBL document CHEMBL3259614, “Design, synthesis, and structure-activity relationship studies of novel fused heterocycles-linked triazoles with good activity and water solubility” (J Med Chem, 2014).
≈ marks a conversion by molar mass, not a printed value.

Tests used:
Format in all cases: functional
[1] = test system: Candida albicans; test: Antimicrobial activity against Candida albicans SC5314 after 24 hrs by serial dilution method; details: SC5314, 24 h
Outline: (§1)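 Broth serial dilution MIC in 96-well plates following NCCLS/CLSI methods. Compounds were dissolved in DMSO and serially diluted in growth medium, with incubation at 35 °C. […] C. parapsilosis 22019 served as the quality-control strain in each assay.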

[2] = test system: Candida albicans; test: Antimicrobial activity against Candida albicans Y0109 after 24 hrs by serial dilution method; details: Y0109, 24 h; outline: as §1
[3] = test system: Candida parapsilosis; test: Antimicrobial activity against Candida parapsilosis 22019 after 24 hrs by serial dilution method; details: Lodderomyces parapsilosis, 22019, 24 h; outline: as §1
[4] = test system: Cryptococcus neoformans; test: Antimicrobial activity against Cryptococcus neoformans 32609 after 72 hrs by serial dilution method; details: Cryptococcus neoformans, 32609, 72 h; outline: as §1
[5] = test system: Nakaseomyces glabratus; test: Antimicrobial activity against Candida glabrata 537 after 24 hrs by serial dilution method; details: Nakaseomyces glabratus, 537, 24 h; outline: as §1
[6] = test system: Aspergillus fumigatus; test: Antimicrobial activity against Aspergillus fumigatus 7544 after 48 hrs by serial dilution method; details: Aspergillus fumigatus, 7544, 48 h; outline: as §1

SMILES	MIC [1] [µg/mL]	MIC [2] [µg/mL]	MIC [3] [µg/mL]	MIC [4] [µg/mL]	MIC [5] [µg/mL]	MIC [6] [µg/mL]
C[C@@H](N1CCc2nc(-c3ccsc3)sc2C1)[C@](O)(Cn1cncn1)c1ccc(F)cc1F	0.25 (≈ 0.528 µM)	0.25 (≈ 0.528 µM)	0.25 (≈ 0.528 µM)	0.25 (≈ 0.528 µM)	0.25 (≈ 0.528 µM)	8 (≈ 16.9 µM)
C[C@@H](N1CCn2nc(-c3ccco3)nc2C1)[C@](O)(Cn1cncn1)c1ccc(F)cc1F	0.125 (≈ 0.283 µM)	0.125 (≈ 0.283 µM)	0.25 (≈ 0.566 µM)	0.25 (≈ 0.566 µM)	0.25 (≈ 0.566 µM)	16 (≈ 36.2 µM)
C[C@@H](N1CCn2nc(-c3ccsc3)nc2C1)[C@](O)(Cn1cncn1)c1ccc(F)cc1F	0.125 (≈ 0.273 µM)	0.125 (≈ 0.273 µM)	0.125 (≈ 0.273 µM)	0.125 (≈ 0.273 µM)	0.125 (≈ 0.273 µM)	16 (≈ 35 µM)
C[C@@H](N1CCn2nc(Br)nc2C1)[C@](O)(Cn1cncn1)c1ccc(F)cc1F	0.125 (≈ 0.275 µM)	0.125 (≈ 0.275 µM)	0.25 (≈ 0.55 µM)	0.25 (≈ 0.55 µM)	0.5 (≈ 1.1 µM)	16 (≈ 35.2 µM)
C[C@@H](N1CCn2nc(-c3ccncc3)nc2C1)[C@](O)(Cn1cncn1)c1ccc(F)cc1F	0.0625 (≈ 0.138 µM)	0.0625 (≈ 0.138 µM)	0.0312 (≈ 0.0691 µM)	0.125 (≈ 0.276 µM)	0.125 (≈ 0.276 µM)	16 (≈ 35.4 µM)
C[C@@H](N1CCn2nc(-c3cncnc3)nc2C1)[C@](O)(Cn1cncn1)c1ccc(F)cc1F	0.0312 (≈ 0.0689 µM)	0.125 (≈ 0.276 µM)	0.0625 (≈ 0.138 µM)	0.0625 (≈ 0.138 µM)	0.0625 (≈ 0.138 µM)	32 (≈ 70.6 µM)
C[C@@H](N1CCn2nc(-c3ccc(F)nc3)nc2C1)[C@](O)(Cn1cncn1)c1ccc(F)cc1F	0.0156 (≈ 0.0332 µM)	0.0625 (≈ 0.133 µM)	0.0625 (≈ 0.133 µM)	0.0312 (≈ 0.0664 µM)	0.0312 (≈ 0.0664 µM)	2 (≈ 4.25 µM)
C[C@@H](N1CCn2nc(-c3cncc(F)c3)nc2C1)[C@](O)(Cn1cncn1)c1ccc(F)cc1F	0.125 (≈ 0.266 µM)	0.125 (≈ 0.266 µM)	0.125 (≈ 0.266 µM)	0.125 (≈ 0.266 µM)	1 (≈ 2.13 µM)	32 (≈ 68 µM)
C[C@@H](N1CCn2nc(-c3cncc(C#N)c3)nc2C1)[C@](O)(Cn1cncn1)c1ccc(F)cc1F	0.125 (≈ 0.262 µM)	0.125 (≈ 0.262 µM)	0.25 (≈ 0.524 µM)	0.125 (≈ 0.262 µM)	1 (≈ 2.09 µM)	64 (≈ 134 µM)
COc1ccc(-c2nc3n(n2)CCN([C@H](C)[C@](O)(Cn2cncn2)c2ccc(F)cc2F)C3)cn1	0.0625 (≈ 0.13 µM)	0.125 (≈ 0.259 µM)	0.125 (≈ 0.259 µM)	0.25 (≈ 0.518 µM)	0.5 (≈ 1.04 µM)	32 (≈ 66.3 µM)
Cc1ncc(-c2nc3n(n2)CCN([C@H](C)[C@](O)(Cn2cncn2)c2ccc(F)cc2F)C3)cn1	0.0625 (≈ 0.134 µM)	0.125 (≈ 0.267 µM)	0.125 (≈ 0.267 µM)	0.125 (≈ 0.267 µM)	0.25 (≈ 0.535 µM)	32 (≈ 68.5 µM)
COc1ncc(-c2nc3n(n2)CCN([C@H](C)[C@](O)(Cn2cncn2)c2ccc(F)cc2F)C3)cn1	0.0625 (≈ 0.129 µM)	0.125 (≈ 0.259 µM)	0.25 (≈ 0.517 µM)	0.5 (≈ 1.03 µM)	0.25 (≈ 0.517 µM)	32 (≈ 66.2 µM)
C[C@@H](N1CCc2nc(Br)sc2C1)[C@](O)(Cn1cncn1)c1ccc(F)cc1F	1 (≈ 2.13 µM)	1 (≈ 2.13 µM)	1 (≈ 2.13 µM)	0.5 (≈ 1.06 µM)	1 (≈ 2.13 µM)	32 (≈ 68 µM)
C[C@@H](N1CCc2nc(-c3ccc(Cl)cc3)sc2C1)[C@](O)(Cn1cncn1)c1ccc(F)cc1F	0.5 (≈ 0.996 µM)	1 (≈ 1.99 µM)	2 (≈ 3.98 µM)	1 (≈ 1.99 µM)	1 (≈ 1.99 µM)	32 (≈ 63.7 µM)
C[C@@H](N1CCc2nc(-c3ccc(C(F)(F)F)cc3)sc2C1)[C@](O)(Cn1cncn1)c1ccc(F)cc1F	1 (≈ 1.87 µM)	2 (≈ 3.73 µM)	2 (≈ 3.73 µM)	2 (≈ 3.73 µM)	1 (≈ 1.87 µM)	32 (≈ 59.8 µM)
COc1ccc(-c2nc3c(s2)CN([C@H](C)[C@](O)(Cn2cncn2)c2ccc(F)cc2F)CC3)cc1	1 (≈ 2.01 µM)	1 (≈ 2.01 µM)	0.5 (≈ 1 µM)	1 (≈ 2.01 µM)	1 (≈ 2.01 µM)	16 (≈ 32.2 µM)
Cc1ccc(-c2nc3c(s2)CN([C@H](C)[C@](O)(Cn2cncn2)c2ccc(F)cc2F)CC3)cc1	0.5 (≈ 1.04 µM)	1 (≈ 2.08 µM)	0.5 (≈ 1.04 µM)	0.5 (≈ 1.04 µM)	1 (≈ 2.08 µM)	16 (≈ 33.2 µM)
C[C@@H](N1CCc2nc(-c3ccc(F)cc3)sc2C1)[C@](O)(Cn1cncn1)c1ccc(F)cc1F	1 (≈ 2.06 µM)	1 (≈ 2.06 µM)	2 (≈ 4.12 µM)	1 (≈ 2.06 µM)	4 (≈ 8.24 µM)	16 (≈ 33 µM)
C[C@@H](N1CCc2nc(-c3ccc(Br)cc3)sc2C1)[C@](O)(Cn1cncn1)c1ccc(F)cc1F	1 (≈ 1.83 µM)	1 (≈ 1.83 µM)	4 (≈ 7.32 µM)	1 (≈ 1.83 µM)	2 (≈ 3.66 µM)	16 (≈ 29.3 µM)
CC(C)c1ccc(-c2nc3c(s2)CN([C@H](C)[C@](O)(Cn2cncn2)c2ccc(F)cc2F)CC3)cc1	0.5 (≈ 0.981 µM)	1 (≈ 1.96 µM)	0.5 (≈ 0.981 µM)	1 (≈ 1.96 µM)	1 (≈ 1.96 µM)	16 (≈ 31.4 µM)
